Compounds with a hit are over-represented: about 3.1% of the library has one in this group of screens.
SENP6 block: blocks the human protease SENP6. Recombinant SENP6 catalytic domain, aminoluciferin luminescence. AID 2599. inhibition, % at 10 µM. 1.8% of 330,000 active;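 active means inhibition above about 50% at the single tested dose, limit read from the data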;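 further: plate controls were DMSO wells with enzyme for no effect and DMSO wells lacking enzyme for full effect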
Target sequence (Q9GZR1 628-1112 limits assumed): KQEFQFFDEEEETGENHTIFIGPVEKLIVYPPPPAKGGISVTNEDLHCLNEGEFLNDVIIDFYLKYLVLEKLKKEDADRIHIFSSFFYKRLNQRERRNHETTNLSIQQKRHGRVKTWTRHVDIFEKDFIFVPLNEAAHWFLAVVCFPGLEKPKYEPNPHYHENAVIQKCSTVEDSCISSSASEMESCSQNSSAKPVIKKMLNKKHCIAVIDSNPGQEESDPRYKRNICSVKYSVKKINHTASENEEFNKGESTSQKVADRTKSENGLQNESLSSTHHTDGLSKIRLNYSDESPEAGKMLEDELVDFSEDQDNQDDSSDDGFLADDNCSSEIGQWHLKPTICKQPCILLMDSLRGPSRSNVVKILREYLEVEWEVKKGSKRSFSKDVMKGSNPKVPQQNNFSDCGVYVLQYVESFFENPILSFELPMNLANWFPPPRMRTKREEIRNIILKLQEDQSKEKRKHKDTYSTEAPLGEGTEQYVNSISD
UBC13 inh: human UBC13 polyubiquitination inhibition. P61088. UBC13 polyubiquitin chain formation, TR-FRET. inhibition, % at 20 µM. 0.47% of 330,000 active; in the data active means inhibition above about 45%, passing the limit was not always enough
Target sequence (P61088 whole entry, looked up): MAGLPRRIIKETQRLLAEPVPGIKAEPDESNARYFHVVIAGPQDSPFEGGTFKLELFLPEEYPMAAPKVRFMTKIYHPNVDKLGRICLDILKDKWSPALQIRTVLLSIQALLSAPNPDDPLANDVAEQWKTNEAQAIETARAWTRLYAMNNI
Apaf-1 inh: human Apaf-1 inhibition; reconstituted apoptosome caspase-3 activity, DEVD-Rh110 fluorescence; inhibition, % at 20 µM; 0.71% of 330,000 active; AID 489030; active means inhibition of at least 40% at 20 µM;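 further: plate controls were DMSO wells for no effect and DEVD-CHO caspase inhibitor wells for full effect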
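detection = Rh110 fluorescence intensity | test system = biochemical Apaf-1 apoptosome reconstitution | also added = cytochrome c and DEVD-Rh110 substrate | schedule = 30 min plus 50 min, RT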
SENP8 block-1: inhibitors of human SENP8 protease | inhibition, % at 10 µM | 1.2% of 330,000 active | Q96LD8 | purified SENP8, Z-RLRGG-aminoluciferin cleavage, luminescence; in the data active means inhibition above about 50%
SENP7 block: SENP7 protease inhibition. Q9BQF6. recombinant SENP7, Z-RLRGG-aminoluciferin luminescence, 40 min. inhibition, % at 5 µM. 1.5% of 330,000 active. AID 434973;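 active means inhibition above about 50% at the single test dose, limit read from the data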;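 further: plate controls were DMSO with enzyme for no effect and no enzyme buffer wells for full effect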
SENP8 block-2: inhibitors of human SENP8 protease; Q96LD8; recombinant SENP8, Nedd8 substrate fluorescence; inhibition, % at 20 µM; 0.64% of 360,000 active; AID 602440; in the data active means inhibition mostly above about 40%, no sharp cut-off; inactive means mostly below about 27%
SENP8 conf: human SENP8 inhibition, confirmed; 40% of 6,200 active; inhibition, % at 12.5 µM; shares compounds with SENP7 block; Recombinant SENP8, Z-RLRGG-aminoluciferin luminescence, 60 min;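 active means mean inhibition across replicates above about 50%, limit read from the data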
SENP6 confirm: human SENP6 inhibition, confirmed; shares compounds with SENP7 block; recombinant SENP6, Z-RLRGG-aminoluciferin luminescence; inhibition, % at 12.5 µM; 58% of 6,200 active
SENP7 confirm: human SENP7 inhibition, confirmed; shares compounds with SENP7 block; recombinant SENP7, Z-RLRGG-aminoluciferin luminescence, 40 min; inhibition, % at 12.5 µM; 69% of 6,200 active
Casp3 select: inhibits human caspase-3 in SENP selectivity test | 60% of 6,200 active | inhibition, % at 12.5 µM | purified caspase-3, Z-DEVD-aminoluciferin luminescence, 60 min | AID 488918 | shares compounds with SENP7 block;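 active means mean inhibition above about 50%, limit read from the data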;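 further: plate controls were enzyme with DMSO for no effect and wells without caspase-3 for full effect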
SENP luc ctr: counter-screen for SENP inhibitors: luminescence interference; shares compounds with SENP7 block; Pre-incubated SENP8/Z-RLRGG-aminoluciferin, luciferase luminescence interference; inhibition, % at 12.5 µM; 39% of 6,200 active; AID 488919;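 active means mean inhibition above about 50% when retested at one dose, limit read from the data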;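 further: plate controls were DMSO wells with completed reaction for no effect and substrate without enzyme for full effect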
Active calls of the source: *; i = inactive; / = no result given.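 How the source made its calls, unless noted: active means mean inhibition above about 50% in the one-dose retest (limit read from the data); inactive means the rest.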

SMILES	SENP6 block	UBC13 inh	Apaf-1 inh	SENP8 block-1	SENP7 block	SENP8 block-2	SENP8 conf	SENP6 confirm	SENP7 confirm	Casp3 select	SENP luc ctr
Nc1ccccc1C#Cc1ccc([N+](=O)[O-])cc1	62*	9	8	42	47	31	46	46	81*	39	22
CC(C)C[C@H]1CNC(=S)N1C[C@H]1CCCN1C[C@H](CC(C)C)N1C[C@H](Cc2ccc(O)cc2)N(CC2CCCCC2)C1=S	/	/	/	/	/	12	/	/	/	/	/
O=[N+]([O-])c1ccccc1N/N=C/c1cccc(O)c1O	92*	-33	-2	88*	98*	55*	16	30	20	22	12
C#CCOCCOCCOCCNc1nc(N2CCN(C(=O)[C@H](CCCCN)n3cc(C(N)CO)nn3)CC2)nc(N2CCN(C(=O)[C@H](CCC(=O)O)n3cc(C(N)CC(C)C)nn3)CC2)n1 (stereo partly drawn)	-3	-6	15	0	4	/	/	/	/	/	/
COc1ccc(-c2ncncc2-c2ccc(OC)c(OC)c2)c(O)c1	-6	3	1	-6	6	-24	/	/	/	/	/
O=C1c2ccccc2CCC12OC2c1ccncc1 (stereo not drawn)	/	/	/	/	/	7	/	/	/	/	/
Cc1ccc(NC(=O)Nc2cccs2)cc1	64*	8	-3	55*	26	4	2	56*	87*	65*	9
CCNC(=O)C1(C)CCCN(Cc2ccc3ccccc3c2Br)C1 (stereo not drawn)	/	/	/	/	/	14	/	/	/	/	/
O=C(Nc1ccc(OC(F)F)c(Cl)c1)c1ccccn1	85*	4	3	79*	85*	12	74*	75*	95*	68*	27
C/C(=N\NC(=O)c1cccc(Br)c1)c1ccccn1	-14	-20	3	-4	-2	19	/	/	/	/	/
O=[N+]([O-])c1ccc(N=NNc2ccccc2)cc1	59*	-25	7	29	40	-7	48	49	75*	17	25
Nc1ccc2nc(-c3cccnc3)[nH]c2c1	18	-14	20	0	9	-161	/	/	/	/	/
Oc1[nH]c2c(Cl)cc(Cl)cc2c1N=NC(=S)NCC1CCCO1 (stereo not drawn)	-13	-43	2	-8	-4	18	/	/	/	/	/
CC(=O)Oc1ccccc1/C=C/c1nc2ccccc2c(=O)o1	76*	-1	9	65*	66*	-41	77*	74*	90*	94*	57*
Fc1ccccc1Nc1nc2ccccc2o1	99*	-5	10	94*	97*	20	97*	98*	102*	97*	96*
O=C1c2ccccc2C(=O)C1c1ccc(Cl)cc1	82*	-2	7	77*	0	11	89*	92*	99*	89*	88*
Cc1ccccc1C(=O)Nc1scc(-c2ccc(Br)cc2)c1C(=O)O	86*	19	4	75*	1	-47	2	53*	12	52*	4
COc1ccc(-c2ccc3ccccc3n2)cc1	94*	7	4	93*	99*	-417	92*	97*	101*	95*	74*
COC(=O)c1ccc2nc(-c3cccc(N)c3)cn2c1	23	-8	-11	42	66*	-15	60*	62*	86*	86*	69*
COc1cc(OC)cc(-c2noc([C@@H]3O[C@H](CO)[C@@H](O)[C@H]3O)n2)c1	/	/	/	/	/	13	/	/	/	/	/
Cc1csc(NC(=O)c2ccc3c(c2)OCO3)n1	85*	6	5	75*	86*	-19	43	80*	96*	90*	82*
COc1ccc(-c2cc3nc4n(c(=O)c3s2)CCCCC4)cc1	46	12	10	30	18	-403	/	/	/	/	/
COc1cccc(N=NC2C(=O)N(C(N)=S)N=C2C)c1 (stereo not drawn)	85*	-13	-2	79*	68*	25	71*	86*	98*	91*	42
CCCCn1nnnc1C(c1cc2ccccc2o1)N1CCN(CC(=O)NC(C)C)CC1 (stereo not drawn)	/	/	/	/	/	2	/	/	/	/	/
Cc1ccc(C(=O)/C=C/Nc2ccccc2C(N)=O)cc1	95*	-10	10	86*	90*	i	22	90*	102*	94*	48
SMILES	SENP6 block	UBC13 inh	Apaf-1 inh	SENP8 block-1	SENP7 block	SENP8 block-2	SENP8 conf	SENP6 confirm	SENP7 confirm	Casp3 select	SENP luc ctr
COc1ccccc1/C=C/c1nc2ccc(OC(C)=O)cc2c(=O)o1	72*	2	5	64*	65*	-498	13	7	17	14	-1
COc1ccc(C)c2sc(N(CCCN(C)C)C(=O)c3ccc(S(=O)(=O)N4CCc5ccccc5C4)cc3)nc12	/	/	/	/	/	14	/	/	/	/	/
Cc1ccccc1Nc1nc2ccccc2s1	0	10	-6	68*	72*	10	84*	84*	95*	69*	71*
NS(=O)(=O)c1ccc(N=Cc2c(O)c3ccccc3oc2=O)cc1	1	7	19	-2	2	-17	/	/	/	/	/
Cc1ccc(C(=O)c2c3ccc(N)cc3nn2CCC(N)=O)cc1	57*	-87	82*	26	21	-72	14	29	-5	0	-3
COc1ccc(-c2cc3nc4n(c(=O)c3s2)CCC4)cc1	95*	16	-10	91*	96*	-337	12	62*	81*	76*	12
COc1ccc2cc(-c3ccccc3F)ncc2c1	97*	10	7	97*	100*	-119	98*	99*	103*	96*	97*
Cc1ccc(S(=O)(=O)N2CC3C(=O)CC(c4ccccc4)N(S(=O)(=O)c4ccc(C)cc4)C3CC2c2cccc(Cl)c2)cc1 (stereo not drawn)	/	/	/	/	/	12	/	/	/	/	/
Cc1ccc(S(=O)(=O)N2C[C@H]3C(=O)C[C@@H](c4ccccc4)N(S(=O)(=O)c4ccc(C)cc4)[C@H]3C[C@H]2c2ccccc2Cl)cc1	/	/	/	/	/	15	/	/	/	/	/
C#CCOCCOCCOCCNc1nc(N2CCN(C(=O)CCCCCCCCCCNC(=O)Cn3cc(C[C@@H](C)O)nn3)CC2)nc(N2CCN(C(=O)CCCCCCCCCCNC(=O)Cn3cc(C[C@@H](C)O)nn3)CC2)n1	-6	37	27	-1	-9	14	/	/	/	/	/
COc1ccc(-n2c(SCC(=O)Nc3cc(C)on3)nc3c(c2=O)SC(C)C3)cc1 (stereo not drawn)	/	/	/	/	/	7	/	/	/	/	/
CCCNC(=O)C1(C)CCCN(Cc2ccc(-c3ccccc3)cc2)C1 (stereo not drawn)	/	/	/	/	/	17	/	/	/	/	/
CCO/C=C1\C(=O)N(c2ccccc2)C(=O)c2ccccc21	53*	4	2	15	-7	-246	14	54*	24	19	-2
COc1ccccc1CNC(=O)C[C@H]1CC[C@@H]2[C@H](COC[C@H](O)CN2Cc2ccc3c(c2)OCO3)O1	/	/	/	/	/	26	/	/	/	/	/
O=C(Nc1nc2cc3c(cc2s1)OCO3)c1ccco1	/	/	/	/	/	-352	/	/	/	/	/
COC(=O)c1cnc(SCC(=O)c2ccccc2)n1C	83*	2	-5	71*	79*	13	79*	77*	93*	92*	80*
O=C(O)CCC1C(=O)NC(=O)CC1c1ccccc1 (stereo not drawn)	/	/	/	/	/	18	/	/	/	/	/

Bioassay records deposited in PubChem BioAssay by Sanford-Burnham Center for Chemical Genomics.
